Laboratory results reported in publication PMC9200128 (Chemical Science, 2022).
No end group written: not given here.

Experiments:
[1] = Body weight of xenograft mice during treatment; type: in vivo; conditions: 9 doses 5 mg kg−1, Fig. 6c
Outline: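 MDA-MB-231 cells (3 × 10^6) injected subcutaneously into 7–8-week-old athymic nude (FOXN1NU) mice. Dosing started 28 days after inoculation and ran for 3 weeks: either 6 doses of peptide at 50 μM (0.875 mg kg−1; 17.5 microgram/mouse) or 9 doses of doxorubicin (5 mg kg−1). Body weight and tumour size were tracked throughout.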

MDA-MB-231 cells = assay: Uptake of fluorescein labelled peptide, confocal microscopy; type: cell-based, human; conditions: 10 μM, confocal fluorescence, inside cells at 3 and 6 hours; Fig. 1d, e
MCF-10A cells = assay: Uptake of fluorescein labelled peptide, confocal microscopy; type: cell-based, human; conditions: 10 μM, confocal fluorescence; Fig. 1d, e
Outline: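 MCF-10A cells were grown in 1:1 DMEM/Ham's F12 with 5% horse serum, EGF, insulin, hydrocortisone, cholera toxin and pen/strep. They were plated a day ahead at 2 × 10^5 in glass-bottom chamber dishes and exposed to fluorescein-labelled peptide (10 μM) for up to 24 h. Nuclei were stained with Hoechst 33342 and mitochondria with Rhodamine 800, then imaged by confocal microscopy over time. Data: 25 cells per field per time point, n = 5 independent experiments, mean ± SD.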

[2] = test system: rat cardio myoblast H9C2 cells; assay: Penetration and cytotoxicity in non-malignant immortalized cells; type: cell-based; conditions: semi-confocal microscopy, 3h incubation; Fig. S2
[3] = test system: human embryonic kidney 293 HEK cells; assay: as above; type: cell-based; conditions: semi-confocal microscopy, 3h incubation; Fig. S2

Molecule: COc1cccc2c1C(=O)c1c(O)c3c(c(O)c1C2=O)C[C@@](O)(C(=O)CO)C[C@@H]3O[C@H]1C[C@H](N)[C@H](O)[C@H](C)O1 [doxorubicin]
- body weight during treatment [1]: severe decrease in body weight

Molecule: Fl-NAF-1^44-67: NAF-1^44-67 labelled with fluorescein ({5(6)‑carboxyfluorescein}-FLGVLALLGYLAVRPFLPKKKQQK; UniProt Q8N5K1 44-67, looked up, fragment)
- penetration of fluorescein-labelled peptide into MDA-MB-231 cells (MDA-MB-231 cells): preferentially penetrated MDA-MB-231 cancer cells
- penetration of fluorescein-labelled peptide into MCF-10A cells (MCF-10A cells): did not permeate normal cells
- entry of fluorescein-labelled peptide into H9C2 cells [2]: no entry
- entry of fluorescein-labelled peptide into 293 HEK cells [3]: no entry
